Data on 8 compounds can be found in ChEMBL document CHEMBL1139049, “Highly potent 3-pyrroline mechanism-based inhibitors of bovine plasma amine oxidase and mass spectrometric confirmation of cofactor derivatization” (Bioorg Med Chem, 2007).

Assay [1] can be described thus: (§1) Inhibition of BPAO after 20 mins by benzylamine assay. Also on record: species or system Bos taurus. The method in brief:
(§2)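 Bovine plasma amine oxidase (~1 μM) preincubated with varying inhibitor concentrations at 30 °C in 50 mM sodium phosphate, pH 7.2. Aliquots taken over time were assayed for residual activity by the benzylamine assay, with benzaldehyde formation followed at 250 nm. The value is the concentration giving 50% inactivation at a fixed 20 min.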

Assay [2] is filed under the species Bos taurus. The assay can be described thus: Ratio of kinact to Ki for BPAO. The method, boiled down:
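Inactivation of ~1 μM BPAO by varying inhibitor concentrations, at 30 °C in 50 mM sodium phosphate, pH 7.2. Residual activity in time aliquots was read by benzylamine oxidation (benzaldehyde, 250 nm). Log activity versus time gave pseudo-first-order rates, and kinact and Ki were obtained from Kitz–Wilson plots.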

For assay [3], the species on record is Bos taurus. In words: Inhibition of BPAO assessed as redox cycling activity by NBT assay. The method in brief:
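BPAO was inactivated by preincubation with inhibitor in 50 mM sodium phosphate, pH 7.2. The inactivated preparations were then tested for TPQ cofactor redox cycling by the standard sodium glycinate nitroblue tetrazolium staining assay.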

The species named for assay [4] is Bos taurus. Described as §1. The method, boiled down: as §2

Calls of active or inactive are those of the source. The calls are words filed in the database; no cut-off is given here.

Usually IC50 stands for the concentration at which inhibition is half-maximal. A high value points to weaker potency in that assay. The term Ki denotes the equilibrium dissociation constant of an inhibitor or competing ligand from its target. Higher therefore signals weaker binding.

In turn, `C1=C(c2ccccn2)CNC1` showed an IC50 in assay [1] of 0.75 µM. Besides, the Ratio in the assay listed under Bos taurus [2] stood at 65 mM⁻¹ min⁻¹.

The compound `Fc1c(F)c(F)c(C2=CCNC2)c(F)c1F` gave an IC50 in assay [1] of 6.1 µM. In addition, the Ratio in the assay filed under Bos taurus [2] turned out to be 6 mM⁻¹ min⁻¹. Moreover, the outcome in the assay listed under Bos taurus [3] was Active.

`C1=C(c2ccncc2)CNC1`: the Kinact in the assay listed under Bos taurus [4] stood at 0.091 min⁻¹. Moreover, in assay [1], inhibition was half-maximal at 50 µM (IC50) and the Ki was 76 µM. For the same compound, the Ratio in the assay filed under Bos taurus [2] came to 1.2 mM⁻¹ min⁻¹. For the same compound, the outcome in the assay listed under Bos taurus [3] was Active.

In assay [1], `C[n+]1cccc(C2=CCNC2)c1` had an IC50 of 500 µM.

Consider `C1=C(c2nccc3ccccc23)CNC1`, for which the midpoint of inhibition in assay [1], the IC50, lay at 0.86 µM. In the assay listed under Bos taurus [2], the Ratio turned out to be 40 mM⁻¹ min⁻¹. Besides, the outcome in the assay listed under Bos taurus [3] was Active.

Consider `C1=C(c2cccnc2)CNC1`, for which the IC50 in assay [1] worked out at 1.5 µM. In addition, the Ratio in the assay listed under Bos taurus [2] came out at 24 mM⁻¹ min⁻¹.

`C[n+]1ccc(C2=CCNC2)cc1` yielded an IC50 in assay [1] above 1000 µM.

With `C1=C(c2ccc3ccccc3n2)CNC1`, the IC50 in assay [1] was 2.7 µM. For the same compound, in the assay filed under Bos taurus [2], the Ratio is 13 mM⁻¹ min⁻¹.
